Compound activity deposited in PubChem by several laboratories.
tolC growth inh = blocks growth of E. coli BW25113 tolC mutant. OD615. growth inhibition, % at 10 µM (by protocol). 65,000 compounds, 2.2% hits. AID 573;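 active means growth inhibition at or above a cutoff equal to the mean over every tested compound plus 3 SD, cut at about 60% in these data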;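 further: growth measured after 20 h incubation at 37 °C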
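System: E. coli ΔtolC::kan strain BW25113; Buffer or medium: LB broth supplemented with 50 µg/mL kanamycin; Compound: 10 µM final, single dose; Incubation: bacterial growth with compound for 20 h at 37 °C; Signal: A615 absorbance measurement; Evaluation: growth inhibition in percent.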
CD11b adhes inh = inhibitors of human CD11b/CD18 binding to fibrinogen. 93,000 compounds, 0.54% hits. inhibition, % at 10 µM. P05107+P11215. K562 CD11b/CD18 adhesion to fibrinogen, ATPlite luminescence; Mn2+ added to activate the integrin;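 active means primary inhibition of 50% or more at 10 µM, then 40% or more on retest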
Target sequence (P05107 whole entry, looked up, other chains not shown): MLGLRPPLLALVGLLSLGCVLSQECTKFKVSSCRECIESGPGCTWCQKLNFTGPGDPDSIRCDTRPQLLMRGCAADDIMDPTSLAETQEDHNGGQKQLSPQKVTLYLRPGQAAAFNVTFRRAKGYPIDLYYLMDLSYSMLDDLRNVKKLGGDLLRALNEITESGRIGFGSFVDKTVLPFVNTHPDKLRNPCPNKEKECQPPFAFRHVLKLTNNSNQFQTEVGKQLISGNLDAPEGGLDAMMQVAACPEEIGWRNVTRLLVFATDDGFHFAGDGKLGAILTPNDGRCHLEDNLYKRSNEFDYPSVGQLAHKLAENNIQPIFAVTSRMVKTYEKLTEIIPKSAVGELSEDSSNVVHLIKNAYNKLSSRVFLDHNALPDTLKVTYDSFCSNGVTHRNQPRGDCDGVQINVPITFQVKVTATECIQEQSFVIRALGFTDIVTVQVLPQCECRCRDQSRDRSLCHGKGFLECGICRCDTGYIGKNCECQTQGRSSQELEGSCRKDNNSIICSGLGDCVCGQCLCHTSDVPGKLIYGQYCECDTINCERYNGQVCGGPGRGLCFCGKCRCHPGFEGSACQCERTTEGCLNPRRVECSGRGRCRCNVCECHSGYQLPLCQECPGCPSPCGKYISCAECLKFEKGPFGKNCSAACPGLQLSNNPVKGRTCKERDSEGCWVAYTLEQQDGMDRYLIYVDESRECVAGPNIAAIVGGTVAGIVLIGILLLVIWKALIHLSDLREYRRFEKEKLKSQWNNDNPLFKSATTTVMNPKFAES
CD11b adhes enh = increases human CD11b/CD18 adhesion to fibrinogen; activation, % at 10 µM; 93,000 compounds, 0.07% hits; P05107+P11215; K562 CD11b/CD18 adhesion to fibrinogen, ATPlite luminescence; AID 1499;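 active means 10 µM primary screen giving 50% or more activity, confirmed by 40% or more on retest at that dose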
Ecoli WT expand = growth inhibitors of E. coli BW25113 wild type; OD600 absorbance; growth inhibition, % at 100 µM; 98,000 compounds, 0.15% hits; AID 710;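 active means growth inhibition above about 50% at one test dose, limit read from the data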;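 further: growth measured after 20 h incubation at 37 °C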
* hit, by the source's call; · = no result shown. The full list was thinned out, with hits kept by preference.

SMILES | tolC growth inh | CD11b adhes inh | CD11b adhes enh | Ecoli WT expand
O=C(c1c(F)cccc1F)N(Cc1ccccn1)C1CC1 | · | -7.9 | 3.7 | 2.0
COc1ccc(OCCNS(=O)(=O)c2ccc3oc4ccccc4c3c2)cc1 | · | -1.3 | 0.9 | -7.0
Cc1cc(C)c2nc3s/c(=C/c4ccccc4)c(=O)n3c2c1 | · | 56.8* | -4.8 | 2.0
CCOC(=O)c1cccc(-n2c(-c3ccc(OC)cc3)nc3nc4ccccc4nc32)c1 | · | 3.4 | 82.5 | ·
COc1cc(-c2nnc(SCc3ccccc3Cl)o2)cc(OC)c1OC | 76.6* | 0.8 | 5.1 | -1.0
COc1ccc(-c2ncncc2-c2csc(C)n2)c(O)c1 | 7.9 | 1.6 | 2.6 | 3.0
Cc1ccccc1NC(=S)Nc1ccc(Br)cc1 | · | 27.5 | -1.5 | ·
CC1CCCC(C)N1C(=O)CN1C(=O)C(C)(C)Oc2ccc(C(=O)NC3CCCC3)cc21 (stereo unspecified) | -10.3 | 1.8 | 4.4 | 8.0
COc1cc(-c2nc(Cc3ccccc3Cl)no2)cc(OC)c1OC | 67.4* | 16.9 | 2.1 | -1.0
COC(=O)c1[nH]c2ccc(F)cc2c1NS(=O)(=O)c1ccc(OC)cc1OC | 35.9 | -19.0 | 0.0 | -3.0
O=C(CN(C(=O)CNC(=O)c1ccco1)c1ccc2c(c1)OCO2)NC1CCCCC1 | 5.9 | 6.8 | 1.4 | 5.0
CCOC(=O)CSC1=C(C#N)C(C)C2=C(CCCC2=O)N1 (stereo unspecified) | 13.7 | · | · | 2.0
COc1cccc(-c2nc(CS(=O)CC(=O)NCc3ccccc3Cl)c(C)o2)c1 (stereo unspecified) | 9.6 | 8.9 | 4.2 | 1.0
Cc1ccc(C(c2nnnn2CCc2ccccc2)N2CCSCC2)cc1 (stereo unspecified) | 64.4* | · | 3.1 | -20.0
Cc1cc(N2CCCC2)ccc1/C=N/n1cnnc1 | 5.0 | 13.4 | -1.6 | 3.0
Nc1c(C(=O)NCc2ccc3c(c2)OCO3)c2nc3ccccc3nc2n1CCCN1CCOCC1 | 95.0* | 20.2 | 5.1 | 0.0
COc1ccc(OC)c(C(=O)COC(=O)c2cc(C)oc2C)c1 | 61.0* | · | · | -4.0
COc1ccc(-n2c(C)cc(C(=O)COC(=O)Cn3cnc4ccccc43)c2C)cc1 | 62.9* | 97.1* | -8.9 | 16.0
CC(C)(C)C(=O)Nc1cc2nn(-c3ccccc3)nc2cc1Cl | · | 98.9* | -13.8 | 7.0
C/C(N)=C(/C#N)C(=O)CSc1nc2ccccc2[nH]1 | · | 8.1 | -2.7 | -7.0
O=C(c1ccc(Cl)cc1)C1CCN(C(=O)C2CC2)CC1 | · | · | · | 4.0
CNc1ccccc1C(C)(C)c1cc(-c2ccc(F)cc2)no1 | · | 78.7 | -2.8 | ·
O=C(Oc1ccccc1)c1cc2ccccc2o1 | 71.0* | -29.7 | 4.1 | 9.0
CC(Oc1ccccc1Br)C(=O)N1CCc2ccccc21 (stereo unspecified) | 69.0* | 5.3 | -0.3 | 6.0
CN(c1ccccc1)C(c1ccc(F)cc1)c1nnnn1CC1CCCO1 (stereo unspecified) | -1.1 | -23.0 | 1.3 | -1.0
SMILES | tolC growth inh | CD11b adhes inh | CD11b adhes enh | Ecoli WT expand
O=C(N/N=C/c1ccc([N+](=O)[O-])o1)c1cc(-c2ccncc2)nc2ccccc12 | · | · | · | -4.0
CCOC(=O)c1cn(CC)c2cc(N3CCOCC3)c(F)cc2c1=O | 100.0* | · | · | 22.0
COc1nccnc1NS(=O)(=O)c1ccc(NS(=O)(=O)c2ccc(NC(C)=O)cc2)cc1 | · | 68.4* | -2.5 | -2.0
O=C(Nc1ccc(Cc2ccncc2)cc1)c1ccc(S(=O)(=O)N2CCOCC2)cc1 | 21.5 | 92.8* | -10.3 | -12.0
C=CCc1c(C)nc(SCc2nc3ccccc3c(=O)[nH]2)[nH]c1=O | 100.0* | 4.0 | -1.4 | 5.0
CC(C)c1nnc(NC(=O)c2c(O)c3cccc4c3n(c2=O)CCC4)s1 | 100.0* | 11.7 | 71.6 | -2.0
COc1ccc(N/N=C(/C#N)S(=O)(=O)c2nsc(C)c2C#N)cc1 | · | 2.6 | 0.6 | -15.0
CC1(C)Cc2c(c(N3CCCC3)nc3sc4c(N5CCN(CCO)CC5)ncnc4c23)CO1 | 65.1* | · | · | 12.0
OCCN(CCO)CC(O)COCCC12CC3CC(CC(C3)C1)C2 (stereo unspecified) | · | -9.9 | 2.0 | 2.0
CCOC(=O)c1ccccc1NC(=O)c1c(F)c(F)c(F)c(F)c1F | 65.0* | 5.4 | -0.9 | -4.0
Cn1c(/C=C/c2ccc([N+](=O)[O-])o2)nc2ccccc2c1=O | · | 6.7 | -3.0 | 65.0*
Cc1cc(C(=O)OCC(=O)c2ccc(Br)s2)c(C)o1 | 20.1 | -17.5 | 3.8 | -1.0
COc1ccccc1N1CCN(C(=O)c2c(-c3ccccc3Cl)noc2C)CC1 | 6.8 | 7.1 | -2.6 | 1.0
CCCCCCC(=O)N1CCN(c2cc3c(cc2F)c(=O)c(C(=O)O)cn3CC)CC1 | 0.5 | · | · | ·
O=C(Nc1cccc(F)c1)C1CCCN1S(=O)(=O)c1cccc2cccnc12 (stereo unspecified) | -8.7 | -2.7 | 4.8 | 3.0
Cc1cc(C(=O)NNC(=S)NC(=O)/C=C/c2ccccc2Cl)n[nH]1 | · | 65.4* | 0.6 | 35.0
Cc1snc(S(=O)(=O)/C(C#N)=N/Nc2cccc(C(F)(F)F)c2)c1C#N | · | 89.9* | -6.4 | 7.0
O=C(COC(=O)c1ccccc1C(=O)c1ccc(Cl)cc1)NC(c1ccccc1)c1ccccc1 | · | 1.1 | 4.2 | ·
CC(=O)Nc1cc2nn(-c3ccccc3)nc2cc1Cl | 2.9 | -12.4 | -0.7 | -3.0
Cc1cnc(NC(=O)c2c(O)c3cccc4c3n(c2=O)CCC4)s1 | -10.0 | 2.7 | -6.2 | -2.0
CSCCC(C(=O)Nc1ccc2c(c1)OCO2)N1C(=O)c2ccccc2C1=O (stereo unspecified) | -0.6 | -38.4 | 8.1 | 8.0
Cn1nc(C(F)(F)F)c(C(=O)Nc2cccc(Cl)c2)c1Cl | · | · | · | -3.0
Cc1ccc(O)c(-c2cc(C(F)(F)C(F)F)[nH]n2)c1 | 37.0 | 4.9 | -5.5 | 34.0
O=C(CSc1nc2ccccc2[nH]1)Nc1cc(C(F)(F)F)ccc1N1CCOCC1 | 100.0* | 19.0 | -1.0 | -7.0
Cn1c(=O)oc2cc(S(=O)(=O)N3CCCC(C(=O)N4CC=C(c5ccccc5)CC4)C3)ccc21 (stereo unspecified) | 3.6 | 60.9* | -3.3 | -4.0
SMILES | tolC growth inh | CD11b adhes inh | CD11b adhes enh | Ecoli WT expand
Cc1cccc(Nc2nc(-c3ccccn3)cs2)n1 | 98.2* | -3.8 | 3.9 | 37.0
CCC(=O)N1CCN(c2cc3c(cc2F)c(=O)c(C(=O)O)cn3CC)CC1 | 100.0* | · | · | ·
Cc1ccc2[nH]c(=O)c(CN(Cc3ccc4c(c3)OCO4)Cc3nnnn3C3CCCC3)cc2c1 | 62.0* | 8.9 | -4.4 | -8.0
COc1ccc2[nH]c(=O)c(CN(C(=O)NC3CCCCC3)C3CCCCC3)cc2c1 | 72.0* | -8.2 | 4.9 | -10.0
CC(C)C(=O)Nc1nnc(CCN2CCCCC2)s1 | · | -4.7 | -3.0 | 5.0
COc1ccc(Cn2c(-c3ccco3)nc3oc4ccccc4c(=O)c3c2=O)cc1 | -31.0 | -4.5 | 20.2 | -21.0
CC1C/C(=N/NC(=O)c2cccc(F)c2)c2ccc(O)cc2C1 (stereo unspecified) | · | -40.0 | -1.6 | -8.0
CCOC(=O)C1CN(c2cc3c(cc2F)c(=O)c(C(=O)O)cn3CC)OC1C(=O)OCC (stereo unspecified) | 98.4* | 1.4 | -3.9 | 10.0
Cc1ccc(-c2nn(-c3ccccc3)cc2CSC(=N)N)cc1 | · | · | · | 98.0*
Cc1[nH]n(-c2ccccc2)c(=O)c1/C=N/Nc1nncc(-c2ccccc2)n1 | · | 29.9 | -4.3 | 93.0*
O=c1c2ccccc2sc2nc(C3CCCCC3)n(Cc3ccco3)c(=O)c12 | 52.1 | 27.8 | 48.2 | 6.0
Cc1nc2nc(-c3ccco3)[nH]n2c(=O)c1Cc1ccccc1 | 72.3* | -3.5 | 5.7 | 2.0
